In ChEMBL document CHEMBL3797090, “One-pot synthesis of 1,4-dihydroxy-2-((E)-1-hydroxy-4-phenylbut-3-enyl)anthracene-9,10-diones as novel shikonin analogs and evaluation of their antiproliferative activities” (Bioorg Med Chem Lett, 2016):

Experiments:
[1] = Cytotoxicity against human MIAPaCa2 cells assessed as reduction in cell growth after 72 hrs by cell titer glo assay; assay type: functional, cell-based; details: MIA PaCa-2, 72 h
[2] = Cytotoxicity against human MCF10 cells assessed as cell viability at 33.3 uM after 72 hrs by cell titer glo assay; assay type: cell-based; details: read-out: Activity
Summary of the method: (§1)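 The highest concentration tested was 33.3 μM, in a series running down to 0.0152 μM. Results came from three independent experiments.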

MDA-MB-231 [3] = test: Cytotoxicity against human MDA-MB-231 cells assessed as reduction in cell growth after 72 hrs by cell titer glo assay; assay type: functional, cell-based; details: MDA-MB-231, 72 h
Summary of the method: (§2)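 IC50, the concentration giving 50% inhibition of cell growth, was read from plots of inhibition against concentration. Values were calculated from three independent experiments.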

HeLa [4] = test: Cytotoxicity against human HeLa cells assessed as reduction in cell growth after 72 hrs by cell titer glo assay; assay type: functional, cell-based
MCF7 [5] = test: Cytotoxicity against human MCF7 cells assessed as reduction in cell growth after 72 hrs by cell titer glo assay; assay type: functional, cell-based; details: MCF7, 72 h; summary of the method: as §2
[6] = Cytotoxicity against human MIAPaCa2 cells assessed as cell viability at 33.3 uM after 72 hrs by cell titer glo assay; assay type: functional; details: MIA PaCa-2, 72 h, read-out: Activity; summary of the method: as §1
MCF7 [7] = test: Cytotoxicity against human MCF7 cells assessed as cell viability at 33.3 uM after 72 hrs by cell titer glo assay; assay type: functional; details: MCF7, 72 h, read-out: Activity; summary of the method: as §1
MDA-MB-231 [8] = test: Cytotoxicity against human MDA-MB-231 cells assessed as cell viability at 33.3 uM after 72 hrs by cell titer glo assay; assay type: functional; details: MDA-MB-231, 72 h, read-out: Activity; summary of the method: as §1
HeLa [9] = test: Cytotoxicity against human HeLa cells assessed as cell viability at 33.3 uM after 72 hrs by cell titer glo assay; assay type: functional; details: read-out: Activity; summary of the method: as §1
MCF10 = test: Cytotoxicity against human MCF10 cells assessed as reduction in cell growth after 72 hrs by cell titer glo assay; assay type: cell-based; details: MCF10, 72 h
Summary of the method: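 Non-tumour mammary epithelial cells exposed to an 8-point series (33.3, 11.1, 3.7, 1.23, 0.41, 0.137, 0.0457, 0.0152 μM). IC50 is the concentration giving 50% growth inhibition, read from the plot of inhibition against concentration and calculated from three independent experiments.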

| Structure (SMILES) | IC50 [1] [µM] | viability at 72 h, 33.3 µM [2] [%] | IC50 (MDA-MB-231 [3]) [µM] | IC50 (HeLa [4]) [µM] | IC50 (MCF7 [5]) [µM] | viability at 33.3 µM [6] [%] | viability at 33.3 µM (MCF7 [7]) [%] | viability at 33.3 µM (MDA-MB-231 [8]) [%] | viability at 33.3 µM (HeLa [9]) [%] | IC50 (MCF10) [µM] |
| --- | --- | --- | --- | --- | --- | --- | --- | --- | --- | --- |
| O=C1c2ccccc2C(=O)c2c(O)c(C(O)C/C=C/c3cccc(F)c3)cc(O)c21 (stereo unspecified) | 26.3 | > 50 | 26.5 | 25.2 | 32.1 | – | – | – | – | – |
| COc1ccccc1/C=C/CC(O)c1cc(O)c2c(c1O)C(=O)c1ccccc1C2=O (stereo unspecified) | – | > 50 | – | 29 | – | > 50 | > 50 | > 50 | – | – |
| O=C1c2ccccc2C(=O)c2c(O)c(C(O)C/C=C/c3ccc(Cl)cc3)cc(O)c21 (stereo unspecified) | 27.4 | > 50 | 28.5 | 27.4 | 32.3 | – | – | – | – | – |
| O=C1c2ccccc2C(=O)c2c(O)c(C(O)C/C=C/c3ccccc3Cl)cc(O)c21 (stereo unspecified) | – | > 50 | – | 27.2 | 31.5 | > 50 | – | – | – | – |
| O=C1c2ccccc2C(=O)c2c(O)c(C(O)C/C=C/c3ccc(Br)cc3)cc(O)c21 (stereo unspecified) | – | > 50 | – | – | – | > 50 | > 50 | > 50 | > 50 | – |
| O=C1c2ccccc2C(=O)c2c(O)c(C(O)C/C=C/c3cccc(Cl)c3)cc(O)c21 (stereo unspecified) | 26.4 | > 50 | 31.2 | 25.8 | 32.2 | – | – | – | – | – |
| Cc1ccc(/C=C/CC(O)c2cc(O)c3c(c2O)C(=O)c2ccccc2C3=O)cc1 (stereo unspecified) | – | > 50 | – | 29 | – | > 50 | > 50 | > 50 | – | – |
| Cc1cccc(/C=C/CC(O)c2cc(O)c3c(c2O)C(=O)c2ccccc2C3=O)c1 (stereo unspecified) | 28.5 | > 50 | – | 27.2 | 32.8 | – | – | > 50 | – | – |
| Cc1ccccc1/C=C/CC(O)c1cc(O)c2c(c1O)C(=O)c1ccccc1C2=O (stereo unspecified) | 26.1 | > 50 | – | 28.3 | 32.8 | – | – | > 50 | – | – |
| O=C1c2ccccc2C(=O)c2c(O)c(C(O)C/C=C/c3ccccc3)cc(O)c21 (stereo unspecified) | – | > 50 | – | 18.6 | – | > 50 | > 50 | > 50 | – | – |
| O=C1c2ccccc2C(=O)c2c(O)c(C(O)C/C=C/c3ccccc3Br)cc(O)c21 (stereo unspecified) | 27.1 | > 50 | 30.7 | 25.6 | 31.1 | – | – | – | – | – |
| O=C1c2ccccc2C(=O)c2c(O)c(C(O)C/C=C/c3cccc(Br)c3)cc(O)c21 (stereo unspecified) | 27.6 | > 50 | – | 29.1 | 31.7 | – | – | > 50 | – | – |
| COc1ccc(/C=C/CC(O)c2cc(O)c3c(c2O)C(=O)c2ccccc2C3=O)cc1 (stereo unspecified) | 26.3 | > 50 | 26.9 | 24.1 | 32.8 | – | – | – | – | – |
| O=C1c2ccccc2C(=O)c2c(O)c(C(O)C/C=C/c3ccc(F)cc3)cc(O)c21 (stereo unspecified) | 23.2 | > 50 | 28 | 32.9 | 28.5 | – | – | – | – | – |
| O=C1c2ccccc2C(=O)c2c(O)c(C(O)C/C=C/c3ccccc3F)cc(O)c21 (stereo unspecified) | 27.3 | > 50 | 29.2 | 28.7 | – | – | > 50 | – | – | – |
| O=C1C2=C(C(=O)c3ccccc31)C(O)C1=C(O)CC(c3ccccc3)C1=C2O (stereo unspecified) | 27.7 | > 50 | 28.8 | 29.2 | – | – | > 50 | – | – | – |
| COc1cccc(/C=C/CC(O)c2cc(O)c3c(c2O)C(=O)c2ccccc2C3=O)c1 (stereo unspecified) | 27.1 | > 50 | – | 28 | – | – | > 50 | > 50 | – | – |
| COc1cccc2c1C(=O)c1c(O)c3c(c(O)c1C2=O)C[C@@](O)(C(=O)CO)C[C@@H]3O[C@H]1C[C@H](N)[C@H](O)[C@H](C)O1 [DOXORUBICIN] | – | – | 0.16 | – | – | – | – | – | – | 0.16 |
| CC(C)=CC[C@@H](O)C1=CC(=O)c2c(O)ccc(O)c2C1=O [SHIKONIN] | 0.04 | – | 3.94 | 6.42 | 5.49 | – | – | – | – | 4.56 |
